Laboratory results taken from ChEMBL document CHEMBL4346653, “A2B Adenosine Receptor Antagonists with Picomolar Potency” (J Med Chem, 2019).

Legend:
Adenosine receptor A2b = target: T1, Adenosine receptor A2b (Homo sapiens, UniProt P29275); test: Displacement of [3H]PSB-603 from recombinant human A2B adenosine receptor expressed in CHO cell membranes measured after 75 mins in presence of adenosine deaminase by liquid scintillation counting method
T1 sequence (P29275 whole entry): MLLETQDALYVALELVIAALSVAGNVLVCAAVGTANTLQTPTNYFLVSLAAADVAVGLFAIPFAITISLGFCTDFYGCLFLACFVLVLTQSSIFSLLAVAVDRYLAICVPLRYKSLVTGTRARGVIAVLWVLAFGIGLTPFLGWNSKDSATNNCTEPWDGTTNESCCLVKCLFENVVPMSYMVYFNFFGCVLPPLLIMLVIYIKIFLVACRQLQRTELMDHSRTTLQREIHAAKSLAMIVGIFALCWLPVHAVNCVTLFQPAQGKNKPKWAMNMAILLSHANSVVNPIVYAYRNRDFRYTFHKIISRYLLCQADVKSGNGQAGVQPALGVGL
Outline: (§1)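 Competition binding on membranes of cells recombinantly expressing the human receptor (CHO or HEK cells), with tritiated radioligand per subtype: [3H]PSB-603 for A2B, [3H]MSX-2 for A2A, [3H]CCPA for A1, [3H]PSB-11 for A3. Ki ± SEM from n = 3, some from extrapolated curves. Weak binders are reported as % inhibition of radioligand binding at 1 μM.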

Adenosine receptor A2a [1] = target: T2, Adenosine receptor A2a (Homo sapiens, UniProt P29274); test: Displacement of [3H]MSX-2 from recombinant human A2A adenosine receptor expressed in CHO cell membranes measured after 30 mins in presence of adenosine deaminase by liquid scintillation counting method; outline: as §1
T2 sequence (P29274 whole entry): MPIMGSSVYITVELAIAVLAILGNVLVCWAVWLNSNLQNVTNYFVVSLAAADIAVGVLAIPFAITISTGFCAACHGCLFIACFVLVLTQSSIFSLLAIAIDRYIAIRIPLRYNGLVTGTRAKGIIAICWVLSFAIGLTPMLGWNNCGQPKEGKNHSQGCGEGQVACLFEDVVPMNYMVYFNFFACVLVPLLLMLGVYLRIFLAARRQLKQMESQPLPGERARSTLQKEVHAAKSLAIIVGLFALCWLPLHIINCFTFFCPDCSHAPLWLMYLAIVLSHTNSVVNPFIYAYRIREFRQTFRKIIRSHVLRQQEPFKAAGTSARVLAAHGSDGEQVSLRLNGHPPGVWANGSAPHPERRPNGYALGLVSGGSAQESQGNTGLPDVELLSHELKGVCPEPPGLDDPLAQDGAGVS

Adenosine receptor A2a [2] = target: T2, Adenosine receptor A2a; test: Displacement of [3H]MSX-2 from recombinant human A2A adenosine receptor expressed in CHO cell membranes at 1 uM measured after 30 mins in presence of adenosine deaminase by liquid scintillation counting method relative to control
Outline: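 Single-point competition binding at human AR subtype membranes, each against its own tritiated radioligand. The test compound is given at 1 μM, and the result is reported as percent inhibition of radioligand binding. The radioligand-specific footnotes give n = 3.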

[3] = target: T3, Adenosine receptor A1 (Mus musculus) (UniProt Q60612); test: Displacement of [3H]CCPA from recombinant mouse A1 adenosine receptor expressed in CHO cell membranes at 1 uM measured after 90 mins in presence of adenosine deaminase by liquid scintillation counting method relative to control
T3 sequence (whole entry): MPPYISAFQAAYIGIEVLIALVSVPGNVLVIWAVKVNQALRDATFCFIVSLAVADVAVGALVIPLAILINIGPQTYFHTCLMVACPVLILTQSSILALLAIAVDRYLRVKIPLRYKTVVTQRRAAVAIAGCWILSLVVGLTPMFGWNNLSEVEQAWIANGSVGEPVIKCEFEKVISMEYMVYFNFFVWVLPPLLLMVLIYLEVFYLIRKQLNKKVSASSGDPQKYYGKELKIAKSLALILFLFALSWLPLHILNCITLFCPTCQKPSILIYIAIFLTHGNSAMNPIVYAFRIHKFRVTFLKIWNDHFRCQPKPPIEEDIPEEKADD

[4] = target: T4, Adenosine receptor A2b (Homo sapiens) (UniProt P29275); test: Competitive antagonist activity at recombinant human A2B adenosine receptor expressed in CHO cells assessed as reduction in NECA-induced […] cAMP accumulation preincubated for 10 mins followed by NECA stimulation for 15 mins […] and measured after 15 mins; format: functional, cell-based
T4 sequence (whole entry): T1 sequence (P29275 whole entry)

Mus musculus [5] = organism: Mus musculus; test: Selectivity ratio of Ki for displacement of [3H]CCPA from recombinant mouse A1 adenosine receptor expressed in CHO cell membranes to Ki for displacement of [3H]PSB-603 from recombinant mouse A2B adenosine receptor expressed in CHO cell membranes
[6] = Selectivity ratio of Ki for displacement of [3H]PSB-603 from recombinant mouse A2B adenosine receptor expressed in CHO cell membranes to Ki for displacement of [3H]PSB-603 from recombinant human A2B adenosine receptor expressed in CHO cell membranes
Mus musculus [7] = organism: Mus musculus; test: Selectivity ratio of Ki for displacement of [3H]NECA from recombinant mouse A3 adenosine receptor expressed in CHO cell membranes to Ki for displacement of [3H]PSB-603 from recombinant mouse A2B adenosine receptor expressed in CHO cell membranes

| Ki (Adenosine receptor A2b) [nM] | Ki (Adenosine receptor A2a [1]) [nM] | inhibition (Adenosine receptor A2a [2]) [%] | inhibition [3] [%] | Kb [4] [nM] | Structure (SMILES) | Ratio Ki (Mus musculus [5]) | Ratio Ki [6] | Ratio Ki (Mus musculus [7]) |
| --- | --- | --- | --- | --- | --- | --- | --- | --- |
| 0.632 | > 1000 | 38 | 46 | 0.167 | CCCn1c(=O)[nH]c2nc(-c3ccc(S(=O)(=O)N4CCN(c5cccc(F)c5)CC4)cc3)[nH]c2c1=O | > 320 | 1.5 to 6 | – |
| 0.0835 | > 1000 | 33 | 29 | 0.0598 | CCCn1c(=O)[nH]c2nc(-c3ccc(S(=O)(=O)N4CCN(c5ccc(Br)cc5)CC4)cc3)[nH]c2c1=O | > 7630 | – | > 7630 |
| 1.91 | > 1000 | 33 | – | 1.61 | CCCn1c(=O)c2[nH]c(-c3ccc(S(=O)(=O)N4CCN(c5ccc(Cl)cc5)CC4)cc3)nc2n(C)c1=O | – | 1.5 to 6 | 180 |
